Measured values taken from ChEMBL document CHEMBL1926530, “Novel pyrazolo[1,5-a]pyridines as p110α-selective PI3 kinase inhibitors: Exploring the benzenesulfonohydrazide SAR” (Bioorg Med Chem, 2012).

Experiments:
[1] = target: Mitogen-activated protein kinase 14 (Homo sapiens) (UniProt Q16539); assay: Inhibition of p38alpha assessed as residual activity at 10 uM
SK-OV-3 = assay: Antitumor activity against human SKOV3 cells xenografted in nude NIH3 mouse assessed as tumor growth delay at 30 mg/kg, ip QD administered for 14 days relative to untreated control; format: functional; details: SK-OV-3, ip, 336 h, route intraperitoneal, read-out: GI
Method in brief: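 Female NIH III nude mice (age-matched, SPF) inoculated s.c. with 5 × 10⁶ SK-OV-3 cells in PBS. Dosing from ~150 mm³ tumours, 30 mg/kg i.p. q.d. for 14 days in 7.5% DMSO/42.5% PEG-400/20% 2-hydroxypropyl-β-cyclodextrin/30% water; vehicle controls. Volume (L × w²) × π/6 three times weekly; bodyweight daily; culled above 20% weight loss; 1-way ANOVA, Holm–Sidak.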

Sequence of Mitogen-activated protein kinase 14 (Homo sapiens) (Q16539 whole entry): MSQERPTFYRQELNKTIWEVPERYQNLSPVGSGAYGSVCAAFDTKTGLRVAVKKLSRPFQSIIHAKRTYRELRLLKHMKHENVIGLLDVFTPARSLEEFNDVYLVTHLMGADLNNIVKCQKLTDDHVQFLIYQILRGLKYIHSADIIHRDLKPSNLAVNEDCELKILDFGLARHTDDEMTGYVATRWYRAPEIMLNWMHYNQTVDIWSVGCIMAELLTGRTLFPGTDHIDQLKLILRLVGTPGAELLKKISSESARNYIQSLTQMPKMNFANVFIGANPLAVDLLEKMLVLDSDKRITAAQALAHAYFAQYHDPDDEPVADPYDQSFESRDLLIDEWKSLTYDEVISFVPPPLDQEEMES

Activity [1]: 13%
Structure (SMILES): Cc1ccc([N+](=O)[O-])cc1S(=O)(=O)N(CCO)/N=C/c1cnn2ccc(C#N)cc12
inhibition in vivo at 30 mg/kg (SK-OV-3): 49.9%
